The values that follow come from ChEMBL document CHEMBL1142504, “Influence of 6- or 8-substitution on the antiviral activity of 3-arylalkylthiomethylimidazo[1,2-a]pyridine against human cytomegalovirus (CMV) and varicella-zoster virus (VZV): part II” (Bioorg Med Chem, 2008).

Each structure is given as a SMILES string. Values after ≈ are worked out from the molar mass of the structure shown.

Data set [1] relates to Human alphaherpesvirus 3. Put plainly: Antiviral activity against thymidine kinase expressing Varicella-Zoster virus Oka in HEL cells assessed as inhibition of viral cytopathicity. The settings on record: Human alphaherpesvirus 3, Oka. The format is functional, organism-based. In short, it runs like this: (§1)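 VZV input was 20 PFU per HEL cell culture. Cultures were incubated with test compound for 5 days at 37 °C under 5% CO2, then fixed and stained. Viral plaque formation was counted against the untreated control to give the EC50.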
(Damage to the host cells serves as the signal in cytopathic effect assays.)

Data set [2] can be described thus: Cytotoxicity against HEL cells assessed as reduction of growth after 3 days. The format is cell-based. The settings on record: human. In short, it runs like this: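 HEL cell suspensions were added to wells holding varying concentrations of test compound. Plates were incubated 3 days at 37 °C in a humidified CO2 incubator, and viable cells were counted with a Coulter Counter. CC50 is the concentration that reduced viable cell number by 50%.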

A short description of data set [3]: Cytotoxicity against HEL cells assessed as morphological alteration after 3 days. The format is cell-based. The conditions noted are these: human. In short, it runs like this:
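HEL cell cultures were examined by microscope. Cytotoxicity was recorded as the minimum cytotoxic concentration (MCC), meaning the lowest compound concentration that caused a detectable alteration of cell morphology.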

Data set [4] deals with Human alphaherpesvirus 3. Put plainly: Antiviral activity against thymidine kinase deficient Varicella-Zoster virus 07/1 in HEL cells assessed as inhibition of viral cytopathicity. The format is functional, organism-based. The conditions noted are these: Human alphaherpesvirus 3, HEL. In short, it runs like this: as §1
Data set [5] relates to Human betaherpesvirus 5. The experiment in a line: Antiviral activity against human cytomegalovirus Davis in HEL cells assessed as inhibition of viral cytopathicity. The format is functional, organism-based. The conditions noted are these: Human betaherpesvirus 5, Davis. In short, it runs like this:
(§2)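 Confluent HEL cell cultures were inoculated with 100 PFU of HCMV. After 2 h adsorption, residual virus was removed and cells were incubated with varying concentrations of test compound. Viral cytopathicity was scored when it reached completion in the untreated virus-infected controls, and the EC50 was taken from this read-out.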

Data set [6] deals with Human betaherpesvirus 5. Put plainly: Antiviral activity against human cytomegalovirus AD169 in HEL cells assessed as inhibition of viral cytopathicity. The format is functional, organism-based. The settings on record: Human betaherpesvirus 5, AD169, HEL. In short, it runs like this: as §2

By EC50 is commonly meant the concentration that produces a half-maximal response. The term CC50 denotes the concentration at which the toxic effect on the cells reaches its halfway point. For `Cc1cc(-n2ccc3cccnc32)c2ncc(CSCCc3ccccc3)n2c1`, the EC50 in the data set with Human alphaherpesvirus 3 [1] was 6.6 µg/mL (≈ 16.6 µM); with Human alphaherpesvirus 3 [4], 14 µg/mL (≈ 35.1 µM); in the data set on Human betaherpesvirus 5 [5], 1.8 µg/mL (≈ 4.52 µM); in the data set with Human betaherpesvirus 5 [6] it was 4 µg/mL (≈ 10 µM). For the same compound, the CC50 at 72 h in data set [2] was greater than 100 µg/mL. In addition, the MCC at 72 h in data set [3] was determined as 100 µg/mL.

Take `Cc1cc(C#N)c2ncc(CSCCc3ccccc3)n2c1`: the EC50 in the data set on Human alphaherpesvirus 3 [1] is 16.4 µg/mL (≈ 53.3 µM); with Human alphaherpesvirus 3 [4], greater than 4 µg/mL; in the data set with Human betaherpesvirus 5 [5] it was 2 µg/mL (≈ 6.51 µM); with Human betaherpesvirus 5 [6], 2.2 µg/mL (≈ 7.16 µM). In addition, in data set [2], the CC50 at 72 h is greater than 100 µg/mL. In data set [3], the MCC at 72 h is no less than 20 µg/mL.

For `Cc1cc(Sc2ccc(Cl)cc2)c2ncc(CSCCc3ccccc3)n2c1`, the EC50 with Human alphaherpesvirus 3 [1], in the data set with Human alphaherpesvirus 3 [4], in the data set with Human betaherpesvirus 5 [5] and in the data set with Human betaherpesvirus 5 [6] was greater than 0.8 µg/mL throughout. In addition, the CC50 at 72 h in data set [2] is 100 µg/mL (≈ 235 µM). In data set [3], the MCC at 72 h turned out to be 4 µg/mL.

`Cc1cc(Sc2ccc(O)cc2)c2ncc(CSCCc3ccccc3)n2c1`: the EC50 in the data set on Human alphaherpesvirus 3 [1] is 58 µg/mL (≈ 143 µM); in the data set with Human alphaherpesvirus 3 [4], 2.9 µg/mL (≈ 7.13 µM); in the data set on Human betaherpesvirus 5 [5], 0.8 µg/mL (≈ 1.97 µM); in the data set with Human betaherpesvirus 5 [6] it was greater than 0.8 µg/mL. Also, the CC50 at 72 h in data set [2] turned out to be 79 µg/mL (≈ 194 µM). In addition, in data set [3], the MCC at 72 h is greater than 100 µg/mL.

With `Cc1cc(-n2ccc3ccccc32)c2ncc(CSCCc3ccccc3)n2c1`, the EC50 in the data set with Human alphaherpesvirus 3 [1] was greater than 20 µg/mL; in the data set with Human alphaherpesvirus 3 [4], greater than 20 µg/mL; in the data set with Human betaherpesvirus 5 [5] it was 10.5 µg/mL (≈ 26.4 µM); in the data set on Human betaherpesvirus 5 [6], 20 µg/mL (≈ 50.3 µM). Further, in data set [2], the CC50 at 72 h is greater than 100 µg/mL. Further, the MCC at 72 h in data set [3] was determined as 100 µg/mL.
